Data from BindingDB's records for doi:10.1021/jm051217c (University Hospital of The Westfälische …, 2006).

Columns and labels:
Caspase-8 = Caspase-8 (Homo sapiens, UniProt Q14790); assay: Inhibition of caspase 8
Outline: (§1)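 Recombinant human caspase-1, -6 or -8 at 0.5 units per assay, preincubated 10 min at 37 °C with compound in DMSO at single doses from 5 pM to 500 µM. Fluorogenic AMC substrate then added at 10 µM final (caspase-1 Ac-YVAD-AMC, caspase-6 Ac-VEID-AMC, caspase-8 Ac-IETD-AMC) for a further 10 min. Read-out was AMC fluorescence. IC50 taken by nonlinear regression.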

Caspase-1 = target: T1, Caspase-1 (Homo sapiens, UniProt P29466); assay: Inhibition of caspase 1; outline: as §1
T1 sequence (P29466 whole entry): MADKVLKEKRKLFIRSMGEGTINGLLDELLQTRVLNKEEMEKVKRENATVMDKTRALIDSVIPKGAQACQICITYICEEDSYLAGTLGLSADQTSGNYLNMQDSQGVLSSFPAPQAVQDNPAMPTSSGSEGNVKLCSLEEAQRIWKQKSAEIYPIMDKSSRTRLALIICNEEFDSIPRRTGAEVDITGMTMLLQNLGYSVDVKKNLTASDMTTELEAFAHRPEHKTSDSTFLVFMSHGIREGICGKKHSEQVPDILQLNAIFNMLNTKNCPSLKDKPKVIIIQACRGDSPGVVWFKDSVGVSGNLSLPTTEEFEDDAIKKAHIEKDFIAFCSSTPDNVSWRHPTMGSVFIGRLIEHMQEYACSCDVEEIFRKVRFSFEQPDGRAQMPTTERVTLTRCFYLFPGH

Caspase-6 = target: T2, Caspase-6 (Homo sapiens, UniProt P55212); assay: Inhibition of caspase 6; outline: as §1
T2 sequence (P55212 whole entry): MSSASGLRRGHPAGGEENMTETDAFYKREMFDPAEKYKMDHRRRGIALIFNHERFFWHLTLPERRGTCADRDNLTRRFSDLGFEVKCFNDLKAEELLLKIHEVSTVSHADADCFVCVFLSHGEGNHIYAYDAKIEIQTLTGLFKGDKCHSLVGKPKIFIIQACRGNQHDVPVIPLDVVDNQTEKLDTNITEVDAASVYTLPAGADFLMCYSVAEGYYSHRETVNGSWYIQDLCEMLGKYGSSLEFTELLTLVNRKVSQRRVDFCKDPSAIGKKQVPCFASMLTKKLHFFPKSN

Measured: IC50

Chain of Caspase-8 (Q14790 217-374 limits assumed): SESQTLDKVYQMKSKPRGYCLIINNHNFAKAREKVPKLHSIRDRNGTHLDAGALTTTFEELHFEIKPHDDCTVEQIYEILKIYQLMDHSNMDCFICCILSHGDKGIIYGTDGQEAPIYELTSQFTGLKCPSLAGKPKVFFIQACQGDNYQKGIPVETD
Chain of Caspase-8 (Q14790 385-479 limits assumed): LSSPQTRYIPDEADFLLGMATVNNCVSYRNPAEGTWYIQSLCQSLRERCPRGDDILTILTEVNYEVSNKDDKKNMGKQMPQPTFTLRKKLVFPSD

CCC[CH2][Sn]([CH2]CCC)([CH2]CCC)[c]1ccc(CN2C(=O)C(=O)c3cc(S(=O)(=O)N4CCC[C@H]4COC)ccc32)cc1 [(S)-5-[1-(2-methoxymethylpyrrolidinyl)sulfonyl]-1-(4-(tributylstannyl)benzyl)isatin]
> 500 µM: all assays above

CCC[CH2][Sn]([CH2]CCC)([CH2]CCC)[c]1ccc(CN2C(=O)C(=O)c3cc(S(=O)(=O)N4CCC[C@H]4COc4ccccc4)ccc32)cc1 [(S)-5-[1-(2-phenoxymethylpyrrolidinyl)sulfonyl]-1-(4-(tributylstannyl)benzyl)isatin]
> 500 µM: all assays above
